From ChEMBL document CHEMBL3286330, “Multivalent design of long-acting β(2)-adrenoceptor agonists incorporating biarylamines” (Bioorg Med Chem Lett, 2014)
Activity calls are given as the source filed them. No cut-off for these calls is given here.

What was measured:
[1] = target: T1, Beta-2 adrenergic receptor (Cavia porcellus, UniProt Q8K4Z4); experiment: Agonist activity at beta2 receptor in guinea pig trachea assessed as slow onset of inhibition of electrically stimulated contraction
Outline: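 Guinea pigs pretreated with 6-hydroxy-dopamine (200 mg/kg i.p.) 24 h before. Opened 5 mm tracheal rings between platinum electrodes in normal-K+ (4.7 mM) Krebs at 37 °C with 10 µM indomethacin, 1 µM choline, 3 µM guanethidine. Field stimulation: 9 V, 10 Hz, 1 ms pulses, 10 s train every 100 s. Resting tension 1 g, 1 h equilibration. Onset is the time to maximum effect at an EC80 concentration; slow is >30 min.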

[2] = target: Beta-3 adrenergic receptor (Homo sapiens, UniProt P13945); experiment: Agonist activity at human recombinant beta3 receptor assessed as cAMP accumulation by radioimmunoassay and cell based assay
Sequence of Beta-3 adrenergic receptor (P13945 whole entry): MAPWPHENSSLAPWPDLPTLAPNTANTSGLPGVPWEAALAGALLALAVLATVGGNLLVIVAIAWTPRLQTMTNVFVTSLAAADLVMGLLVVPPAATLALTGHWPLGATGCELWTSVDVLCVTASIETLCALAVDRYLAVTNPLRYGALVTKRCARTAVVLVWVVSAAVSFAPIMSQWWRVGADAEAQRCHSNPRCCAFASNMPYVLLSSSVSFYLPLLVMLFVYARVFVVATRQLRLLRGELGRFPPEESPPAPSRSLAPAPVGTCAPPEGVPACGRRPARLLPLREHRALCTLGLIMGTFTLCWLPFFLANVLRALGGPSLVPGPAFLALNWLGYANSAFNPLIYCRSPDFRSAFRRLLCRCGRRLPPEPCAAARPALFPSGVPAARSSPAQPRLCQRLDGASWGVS

Homo sapiens [3] = organism: Homo sapiens; experiment: Selectivity ratio Ki for beta1 receptor (unknown origin) to Ki for beta2 receptor (unknown origin)
[4] = target: T2, Beta-1 adrenergic receptor (Homo sapiens, UniProt P08588); experiment: Displacement of [3H]dihydroalprenolol from beta1 receptor (unknown origin) by liquid scintillation counting and cell based assay
T2 sequence (P08588 whole entry): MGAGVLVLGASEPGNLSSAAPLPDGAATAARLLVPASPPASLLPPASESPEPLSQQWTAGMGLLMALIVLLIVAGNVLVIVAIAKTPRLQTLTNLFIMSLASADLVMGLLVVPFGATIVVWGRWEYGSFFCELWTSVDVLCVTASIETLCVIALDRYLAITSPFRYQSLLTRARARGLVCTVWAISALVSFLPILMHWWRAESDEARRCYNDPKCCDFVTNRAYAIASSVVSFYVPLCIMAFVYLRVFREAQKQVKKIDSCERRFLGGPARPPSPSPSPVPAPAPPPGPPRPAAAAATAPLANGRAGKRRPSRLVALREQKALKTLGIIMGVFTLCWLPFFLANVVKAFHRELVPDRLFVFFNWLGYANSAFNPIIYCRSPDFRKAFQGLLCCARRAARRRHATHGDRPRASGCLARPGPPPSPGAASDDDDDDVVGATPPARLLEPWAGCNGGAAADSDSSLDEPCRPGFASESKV

[5] = target: T3, Beta-2 adrenergic receptor (Homo sapiens, UniProt P07550); experiment: Agonist activity at human recombinant beta2 receptor assessed as cAMP accumulation by radioimmunoassay and cell based assay; assay type: functional
T3 sequence (P07550 whole entry): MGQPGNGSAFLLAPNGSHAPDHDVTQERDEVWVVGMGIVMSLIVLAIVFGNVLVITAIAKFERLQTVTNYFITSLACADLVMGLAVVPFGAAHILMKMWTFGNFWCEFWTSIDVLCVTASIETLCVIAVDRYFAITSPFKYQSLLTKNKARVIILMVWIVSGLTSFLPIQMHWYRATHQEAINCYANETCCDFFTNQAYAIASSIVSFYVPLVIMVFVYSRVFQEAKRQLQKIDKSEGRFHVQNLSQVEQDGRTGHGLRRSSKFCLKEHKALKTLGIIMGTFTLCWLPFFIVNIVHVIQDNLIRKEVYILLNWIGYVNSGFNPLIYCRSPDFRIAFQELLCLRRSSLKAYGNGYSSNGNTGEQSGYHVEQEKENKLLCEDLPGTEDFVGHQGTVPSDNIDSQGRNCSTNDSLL

[6] = target: T3, Beta-2 adrenergic receptor; experiment: Displacement of [3H]dihydroalprenolol from beta2 receptor (unknown origin) by liquid scintillation counting and cell based assay
Homo sapiens [7] = organism: Homo sapiens; experiment: Selectivity ratio EC50 for human beta2 receptor to EC50 for human beta1 receptor
Outline: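 cAMP accumulation in whole cells overexpressing cloned human β2- or β1-adrenoceptor, measured by homogeneous radioimmunoassay. Selectivity is the ratio of agonist EC50s, β1 EC50/β2 EC50.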

[8] = target: T3, Beta-2 adrenergic receptor; experiment: Agonist activity at human beta2 receptor in BEAS-2B cells assessed as cAMP accumulation by radioimmunoassay; assay type: functional, cell-based
Homo sapiens [9] = organism: Homo sapiens; experiment: Selectivity ratio EC50 for human beta2 receptor to EC50 for human beta3 receptor
Outline: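 cAMP accumulation in whole cells overexpressing cloned human β-adrenoceptor subtypes, measured by homogeneous radioimmunoassay (Flashplate). Reported as pEC50. Functional selectivity is the ratio of EC50 values (β3 EC50/β2 EC50 for β3; β1 EC50/β2 EC50 for β1).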

[10] = target: T2, Beta-1 adrenergic receptor; experiment: Agonist activity at human recombinant beta1 receptor assessed as cAMP accumulation by radioimmunoassay and cell based assay
Cavia porcellus [11] = experiment: Inhibition of acetylcholine-induced bronchoconstriction in male guinea pig assessed as pulmonary resistance administered via nebulization for 10 mins measured after 72 hrs by plethysmograph; assay type: functional, organism-based
Outline: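 Guinea pigs dosed by nebulizer, 72 h before measurement. Pulmonary resistance measured in anesthetized, spontaneously breathing animals by head-out plethysmograph. Bronchoconstriction induced by increasing intravenous acetylcholine doses; PD2 is the ACh dose that doubles baseline resistance.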

Cavia porcellus [12] = experiment: Inhibition of acetylcholine-induced bronchoconstriction in male guinea pig assessed as pulmonary resistance at 1 -100 ug/ml administered via nebulization for 10 mins measured after 1.5 hrs by plethysmograph; assay type: functional, organism-based
[13] = target: T1, Beta-2 adrenergic receptor; experiment: Agonist activity at beta2 receptor in guinea pig trachea assessed as fast onset of inhibition of electrically stimulated contraction

T1 sequence (Q8K4Z4 whole entry): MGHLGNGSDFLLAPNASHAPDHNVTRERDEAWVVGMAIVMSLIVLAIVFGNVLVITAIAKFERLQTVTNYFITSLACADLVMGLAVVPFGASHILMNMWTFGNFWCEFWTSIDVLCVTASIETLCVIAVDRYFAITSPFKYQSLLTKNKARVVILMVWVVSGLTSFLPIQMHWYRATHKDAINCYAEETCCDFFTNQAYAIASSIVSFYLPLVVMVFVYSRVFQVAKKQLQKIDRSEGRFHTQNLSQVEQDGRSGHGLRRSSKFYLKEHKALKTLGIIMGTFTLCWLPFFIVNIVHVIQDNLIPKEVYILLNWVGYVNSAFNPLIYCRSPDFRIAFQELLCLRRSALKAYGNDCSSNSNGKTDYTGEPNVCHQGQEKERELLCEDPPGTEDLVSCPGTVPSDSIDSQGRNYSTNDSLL

Ratio Ki (Homo sapiens [3]) | Ki [4] [nM] | EC50 [5] [nM] | Ki [6] [nM] | Structure (SMILES) | also measured
– | – | – | – | OCc1cc(C(O)CNCCCCCCOCCCCc2ccccc2)ccc1O (configuration not stated) [SALMETEROL] | EC50 [1]: 31.6 nM; EC50 [2]: 1000 nM
27 | 31600 | 3.98 | 1260 | COc1ccc(Nc2ccc(CCNCC(O)c3ccc(O)c(CO)c3)cc2)cc1 (racemic) | –
36 | 12600 | 7.94 | 316 | OCc1cc(C(O)CNCCc2ccc(Nc3ccc(-c4ccccc4)cc3)cc2)ccc1O (racemic) | –
40 | 12600 | 2 | 316 | OCc1cc(C(O)CNCCc2ccc(Nc3cccc(-c4ccccc4)c3)cc2)ccc1O (racemic) | –
36 | 10000 | 6.31 | 251 | COC(=O)c1ccc(Nc2ccc(CCNCC(O)c3ccc(O)c(CO)c3)cc2)cc1 (racemic) | –
23 | 39800 | 200 | 1580 | OCc1cc(C(O)CNCCc2ccc(Nc3ccc(O)cc3)cc2)ccc1O (racemic) | –
– | > 10000 | 1000 | > 10000 | O=C(Cc1ccccc1)NC1CCN(c2ccc(CCNCC(O)c3ccc(O)c(CO)c3)cc2)CC1 (racemic) | –
34 | 12600 | 2.51 | 316 | OCc1cc(C(O)CNCCc2ccc(Nc3ccc4ccccc4c3)cc2)ccc1O (racemic) | –
3.4 | 126000 | 1260 | 39800 | O=C(c1ccccc1)C1CCN(c2ccc(CCNCC(O)c3ccc(O)c(CO)c3)cc2)CC1 (racemic) | –
– | – | 0.126 | – | COc1ccc(Nc2ccc(CCNC[C@H](O)c3ccc(O)c(NC=O)c3)cc2)cc1-c1ccccc1 | Ratio EC50 (Homo sapiens [7]): 75; EC50 [8]: 0.794 nM; EC50 [1]: 12.6 nM; Ratio EC50 (Homo sapiens [9]): 26; EC50 [2]: 3.16 nM; EC50 [10]: 10 nM
– | > 10000 | 25.1 | 31600 | OCc1cc(C(O)CNCCc2ccc(Br)cc2)ccc1O (racemic) | –
178 | 31600 | 1.26 | 158 | CCOc1ccc(Nc2ccc(CCNCC(O)c3ccc(O)c(CO)c3)cc2)cc1 (racemic) | EC50 [1]: 200 nM
– | – | 0.126 | – | COc1ccc(Nc2ccc(CCNC[C@H](O)c3ccc(O)c4[nH]c(=O)ccc34)cc2)cc1-c1ccccc1 | Ratio EC50 (Homo sapiens [7]): 56; EC50 [8]: 0.398 nM; inhibition (Cavia porcellus [11]): Dose-dependent effect; EC50 [1]: 2 nM; Ratio EC50 (Homo sapiens [9]): 100; EC50 [2]: 12.6 nM; EC50 [10]: 7.94 nM; inhibition (Cavia porcellus [12]): Active
– | > 10000 | 1580 | > 10000 | OCc1cc(C(O)CNCCc2ccc(NCc3ccc(Cl)c(Cl)c3)cc2)ccc1O (racemic) | –
0.6 | 126000 | 1580 | 200000 | OCc1cc(C(O)CNCCc2ccc(N3CCC(CCCc4ccccc4)CC3)cc2)ccc1O (racemic) | –
– | > 10000 | 398 | 12600 | OCc1cc(C(O)CNCCc2ccc(N3CCC(c4ccccc4)CC3)cc2)ccc1O (racemic) | –

Ratio Ki (Homo sapiens [3]) | Ki [4] [nM] | EC50 [5] [nM] | Ki [6] [nM] | Structure (SMILES) | also measured
5.4 | 31600 | 200 | 6310 | OCc1cc(C(O)CNCCc2ccc(Nc3cccc4ccccc34)cc2)ccc1O (racemic) | –
81 | 7940 | 2.51 | 79.4 | CSc1ccc(Nc2ccc(CCNCC(O)c3ccc(O)c(CO)c3)cc2)cc1 (racemic) | –
158 | 15800 | 2.51 | 100 | CC(C)Oc1ccc(Nc2ccc(CCNCC(O)c3ccc(O)c(CO)c3)cc2)cc1 (racemic) | –
4.8 | 79400 | 501 | 15800 | OCc1cc(C(O)CNCCc2ccc(N3CCC(Cc4ccccc4)CC3)cc2)ccc1O (racemic) | –
– | > 10000 | 200 | 31600 | OCc1cc(C(O)CNCCc2ccc(N3CCN(c4ccccc4)CC3)cc2)ccc1O (racemic) | –
319 | 20000 | 1.26 | 63.1 | COc1ccc(Nc2ccc(CCNCC(O)c3ccc(O)c(CO)c3)cc2)cc1-c1ccccc1 (racemic) | –
– | – | 0.501 | – | COc1ccc(Nc2ccc(CCNC[C@H](O)c3ccc(O)c(CO)c3)cc2)cc1-c1ccccc1 | EC50 [8]: 3.98 nM; EC50 [1]: 2 nM
– | > 10000 | 158 | > 10000 | OCc1cc(C(O)CNCCc2ccc(NCc3ccc4ccccc4c3)cc2)ccc1O (racemic) | –
– | > 10000 | 10000 | > 10000 | CC(=O)N1CCN(c2ccc(CCNCC(O)c3ccc(O)c(CO)c3)cc2)CC1 (racemic) | –
31 | 25100 | 7.94 | 794 | OCc1cc(C(O)CNCCc2ccc(Nc3ccc4c(c3)CCC4)cc2)ccc1O (racemic) | –
6.5 | 7940 | 31.6 | 1260 | OCc1cc(C(O)CNCCc2ccc(Nc3ccc(F)cc3)cc2)ccc1O (racemic) | –
17 | 12600 | 10 | 631 | COc1cccc(Nc2ccc(CCNCC(O)c3ccc(O)c(CO)c3)cc2)c1 (racemic) | –
3030 | 10000 | – | 3.16 | O=CNc1cc([C@@H](O)CNCCc2ccc(NC[C@H](O)c3ccccc3)cc2)ccc1O [MILVETEROL] | EC50 [13]: 0.0501 nM
– | > 10000 | 631 | > 10000 | COc1ccc(CN2CCN(c3ccc(CCNCC(O)c4ccc(O)c(CO)c4)cc3)CC2)cc1 (racemic) | –
16 | 6310 | 20 | 316 | OCc1cc(C(O)CNCCc2ccc(Nc3ccc(Oc4ccccc4)cc3)cc2)ccc1O (racemic) | –
